Source: publication PMC4128068 (British Journal of Pharmacology, 2014)

Assays:
[1] = target: T1, volume-sensitive outwardly rectifying Cl− conductance (VSORC) (Mus musculus, UniProt Q80WG5); assay type: cell-based; conditions: CFTR-expressing cells
T1 sequence (Q80WG5 1-810): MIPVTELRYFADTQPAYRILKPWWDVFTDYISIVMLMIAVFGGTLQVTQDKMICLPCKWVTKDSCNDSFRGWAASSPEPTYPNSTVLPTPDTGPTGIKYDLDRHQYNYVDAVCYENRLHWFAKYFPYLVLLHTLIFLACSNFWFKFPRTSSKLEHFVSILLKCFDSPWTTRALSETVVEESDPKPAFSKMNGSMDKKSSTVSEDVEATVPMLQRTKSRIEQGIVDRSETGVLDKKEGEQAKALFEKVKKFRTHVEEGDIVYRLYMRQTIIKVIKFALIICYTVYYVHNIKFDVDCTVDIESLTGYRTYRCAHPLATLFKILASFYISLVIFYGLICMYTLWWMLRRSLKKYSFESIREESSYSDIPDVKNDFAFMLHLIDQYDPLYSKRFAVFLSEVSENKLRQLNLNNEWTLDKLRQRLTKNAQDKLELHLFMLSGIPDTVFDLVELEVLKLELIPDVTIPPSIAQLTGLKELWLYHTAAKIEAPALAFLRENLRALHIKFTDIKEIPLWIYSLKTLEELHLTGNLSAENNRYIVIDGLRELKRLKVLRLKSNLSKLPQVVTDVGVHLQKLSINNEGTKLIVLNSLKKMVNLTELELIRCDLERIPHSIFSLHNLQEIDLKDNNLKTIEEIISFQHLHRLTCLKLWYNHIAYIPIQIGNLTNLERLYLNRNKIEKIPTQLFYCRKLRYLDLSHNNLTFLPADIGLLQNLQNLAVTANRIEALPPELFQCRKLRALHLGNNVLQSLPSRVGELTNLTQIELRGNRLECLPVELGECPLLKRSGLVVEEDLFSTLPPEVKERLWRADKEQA
Procedure, shortened: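 Ruptured whole-cell patch clamp on kidney cells. Pipette: 140 mM NMDGCl, 10 HEPES pH 7.4, 5 EGTA, 5 MgATP. VSORC was activated by switching from a mannitol-containing NMDGCl bath (320–330 mOsm) to a mannitol-free one (285–290 mOsm). Test compound (0.5–10 µM) was perfused after 3–4 min. Cells were held at −40 mV with 400 ms steps from −100 to +100 mV. Slopes (−100 to −60 and +60 to +100 mV) were normalised to the hypotonic maximum; 5–6 cells.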

[2] = tested on: kidney PCT cells (CFTR-expressing); assay: LIVE/DEAD cell viability/cytotoxicity assay; assay type: cell-based, mouse; conditions: 24 h
Procedure, shortened: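 Confluent mouse kidney PCT monolayers in 1% serum were exposed to the test compound (0.5–50 µM) for 24 h. Live cells were stained with calcein-AM (green) and dead cells with […] (red). Green and red pixels were quantified on three micrographs per well. Values were normalised to 100% live cells in controls, as means ±SEM of 3–6 experiments.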

[3] = tested on: kidney PCT cells (CFTR-expressing); assay: MTT assay on CFTR-expressing cells; assay type: cell-based, mouse; conditions: 24 h
PS120 cells = assay: MTT assay on non–CFTR-expressing cells; assay type: cell-based, hamster; conditions: 24 h
Procedure, shortened: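 PS120 cells in 1% serum were exposed to increasing test compound concentrations for 24 h. They were then incubated 1 h with 0.5 mg mL−1 MTT in phenol red-free DMEM:F12 with 5% serum at 37°C. Cells were lysed in 10% SDS/0.01 N HCl overnight and OD read at 562 nm. Values were normalised to vehicle, means (SEM) of eight experiments.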

[4] = target: CFTR-like Cl− conductance (Mus musculus, UniProt P26361); assay type: cell-based
Chain of CFTR-like Cl− conductance (P26361 whole entry, the tested form may be a part): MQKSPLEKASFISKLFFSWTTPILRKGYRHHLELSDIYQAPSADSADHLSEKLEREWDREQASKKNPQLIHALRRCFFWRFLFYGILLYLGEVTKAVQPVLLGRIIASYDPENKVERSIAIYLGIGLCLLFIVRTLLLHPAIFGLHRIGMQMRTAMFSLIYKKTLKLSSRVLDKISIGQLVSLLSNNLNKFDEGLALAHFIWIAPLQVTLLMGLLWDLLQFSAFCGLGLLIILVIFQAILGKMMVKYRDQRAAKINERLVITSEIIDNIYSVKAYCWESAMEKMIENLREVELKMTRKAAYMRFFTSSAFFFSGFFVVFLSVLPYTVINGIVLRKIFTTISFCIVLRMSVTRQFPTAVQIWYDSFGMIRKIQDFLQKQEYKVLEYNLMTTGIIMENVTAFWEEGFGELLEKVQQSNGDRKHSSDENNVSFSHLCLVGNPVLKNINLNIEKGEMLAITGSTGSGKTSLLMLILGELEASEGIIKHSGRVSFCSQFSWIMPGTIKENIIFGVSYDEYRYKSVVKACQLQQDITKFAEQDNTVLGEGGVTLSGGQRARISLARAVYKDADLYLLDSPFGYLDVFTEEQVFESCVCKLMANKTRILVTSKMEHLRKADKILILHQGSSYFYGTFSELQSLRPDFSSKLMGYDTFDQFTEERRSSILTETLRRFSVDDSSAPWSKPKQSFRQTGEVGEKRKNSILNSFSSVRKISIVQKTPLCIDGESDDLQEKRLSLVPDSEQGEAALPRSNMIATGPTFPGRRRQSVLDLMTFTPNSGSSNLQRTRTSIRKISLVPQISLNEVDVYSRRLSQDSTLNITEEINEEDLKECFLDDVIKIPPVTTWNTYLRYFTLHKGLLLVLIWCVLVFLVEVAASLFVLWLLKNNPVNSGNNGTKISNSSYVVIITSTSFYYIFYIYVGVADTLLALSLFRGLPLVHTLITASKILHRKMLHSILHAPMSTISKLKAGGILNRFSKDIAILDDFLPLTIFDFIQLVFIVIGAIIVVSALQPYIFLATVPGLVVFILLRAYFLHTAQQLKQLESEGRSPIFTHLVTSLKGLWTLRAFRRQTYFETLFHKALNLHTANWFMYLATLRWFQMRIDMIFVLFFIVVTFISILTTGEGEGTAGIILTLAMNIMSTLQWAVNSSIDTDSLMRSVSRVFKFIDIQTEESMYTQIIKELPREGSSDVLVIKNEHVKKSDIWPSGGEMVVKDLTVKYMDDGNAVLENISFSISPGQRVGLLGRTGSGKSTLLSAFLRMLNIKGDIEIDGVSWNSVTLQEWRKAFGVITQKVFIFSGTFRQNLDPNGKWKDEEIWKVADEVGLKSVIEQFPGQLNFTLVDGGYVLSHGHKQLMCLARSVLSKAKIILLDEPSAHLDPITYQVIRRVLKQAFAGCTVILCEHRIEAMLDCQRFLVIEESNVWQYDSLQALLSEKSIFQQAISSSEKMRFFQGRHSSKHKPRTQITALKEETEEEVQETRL
Procedure, shortened: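 Ruptured whole-cell patch clamp on cultured kidney DCT cells. CFTR current activated with forskolin (1–10 µM); once fully developed (3–4 min), test compound was perfused at rising concentrations (0.5, 1, 5, 10 µM). Holding potential −40 mV; eleven 400-ms steps from −100 to +100 mV in +20 mV increments. Current read 350 ms after pulse onset; mean ±SEM of six to eight cells.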

human CFTR = conditions: 20 µM; oocyte expression system; ref Stahl et al., 2012; cited from earlier work
[5] = tested on: Ca2+-dependent Cl− conductance (CaCC); assay: whole-cell patch-clamp, ionomycin-activated CaCC in CFTR-expressing kidney cells; assay type: cell-based, mouse
Procedure, shortened: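 Ruptured whole-cell patch clamp on kidney cells, with the NMDGCl pipette solution (5 EGTA, 5 MgATP, pH 7.4). CaCC was activated with 2 µM ionomycin, and test compound (1, 5, 10 µM) was perfused once current peaked. Cells were held at −40 mV with 400 ms steps from −100 to +120 mV. Slopes (+60 to +120 mV) were normalised to the uninhibited maximum; 5–6 cells. IC50 came from Hill fits.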

[6] = tested on: shark 'CFTR-like' protein; conditions: 25 µM; oocyte expression system; ref Stahl et al., 2012; cited from earlier work

Structure (SMILES) | inhibition of the remaining fraction of the VSORC current ([1]; 100 µM, after CFTRinh-172) | effect on cell viability (live/dead labelling) ([2]; 50 µM) | effect on cell viability (live/dead labelling) ([2]; 1 to 20 µM) | effect on cell viability (MTT) ([3]; 20 µM and even 10 µM) | effect on cell viability (MTT) ([3]; 50 µM) | concentration decreasing cell viability (MTT) (PS120 cells) | inhibition of the CFTR conductance ([4]; 5 µM) | concentration of maximal inhibition of the CFTR-like current ([4]; forskolin-activated, tested 0.5, 1, 5, 10 µM) | inhibition of human CFTR (human CFTR) | inhibition of the CaCC ([5]; 5 µM) | effect on the CaCC ([5]; up to 10 µM, ionomycin 2 µM) | inhibition of shark 'CFTR-like' protein [6] | inhibition of VSORC ([1]; 10 µM, negative and positive potentials) | IC50 ([1]; read-out: IC50 towards VSORC-mediated Cl− currents, either at negative or positive potentials) | effect on VSORC conductance ([1]; up to 1 µM)
O=C(O)c1cc([N+](=O)[O-])ccc1NCCCc1ccccc1 [NPPB, 5-nitro-2-(3-phenylpropylamino)-benzoic acid] | completely inhibited |  |  |  |  |  |  |  |  |  |  |  |  |  | 
O=C(O)c1ccc(C=C2SC(=S)N(c3cccc(C(F)(F)F)c3)C2=O)cc1 [CFTRinh-172, 3-[(3-trifluoromethyl)phenyl]-5-[(4-carboxyphenyl)methylene]-2-thioxo-4-thiazolidinone] |  | induced cell death | no significant effect on cell viability | marked effect | dramatic decrease of the cell viability | 5 µM | full inhibition | 5 µM | ~50% | no noticeable inhibition | did not affect | 10% | ~50% | 12 µM | did not affect
